From PMC8054679 (Analytical biochemistry, 2020)
“Also recorded” adds a separate entry of the source.

Experiments:
[1] = test system: Hsp70-CHIP interaction (myc-LgBiT-IEEVD / SmBiT-CHIP-FLAG); format: cell-based; settings: for effect on NanoBiT luminescence, single dose: 5 μM, 6 hours, mean ± SD (n=3)
Outline: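 Stable reporter cells induced overnight with dox 100 μg/mL in 96-well plates. Peptides (DMSO-dissolved) given at 10 µM for 1 h; small-molecule inhibitors given at 5 µM for 6 h. Live-cell substrate added in Opti-Mem, 5 min dark at room temperature, then read at 500 ms integration. Uninduced background subtracted; normalized to DMSO control as percent; mean ± SD, n=3.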

[2] = test system: CHIP TPR domain; settings: cited from earlier work
[3] = test system: Hsp70; test: Western blot of lysate protein levels: Hsp70; format: cell-based; settings: compared to vehicle; western blot of treated NanoBiT cells
Outline: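 Reporter cells dox-induced overnight, then given test compound for 6 h. Inputs denatured 5 min at 95 °C. Blots blocked 1 h, primary antibody 1:1000 overnight at 4 °C, secondary 1:10000 for 1 h.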

[4] = test system: NanoBiT reporter components (myc-LgBiT-IEEVD, SmBiT-CHIP-FLAG); test: Western blot of lysate protein levels: NanoBiT reporter components; format: cell-based; settings: anti-myc or anti-FLAG
[5] = test system: dox-inducible NanoBiT reporter in NanoBiT cells; test: NanoBiT luminescence assay of dox-dependence and signal stability; format: cell-based; settings: dox 100 μg/mL, 24 hours
Outline: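 HEK293 Flp-In T-REx cells electroporated with a bicistronic myc-LgBiT-IEEVD/SmBiT-CHIP-FLAG vector plus pOG44, selected with 100 µg/mL hygromycin, and cloned. Cells cultured in 96-well plates ±dox 100 μg/mL for 24 h. Live-cell furimazine substrate added in Opti-Mem, 5 min dark at room temperature, then read at 500 ms integration. Uninduced-cell background subtracted; mean ± SD, n=3.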

Ac-LWWPD
efficacy in the NanoBiT assay ([1]; discussion statement, peptide without CPP): no efficacy
affinity for CHIP in vitro ([2]; in vitro, see Figure 1 (FP, adapted from ref 21)): sub-micromolar affinity

CO[C@H]1/C=C\C=C(/C)C(=O)NC2=CC(=O)C(NCCN(C)C)=C(C[C@@H](C)C[C@H](OC)[C@H](O)[C@@H](C)/C=C(\C)[C@@H]1OC(N)=O)C2=O [17-DMAG, 17-dimethylaminoethylamino-17-demethoxygeldanamycin]
total abundance of Hsp70 in the lysate [3]: increased the total abundance of Hsp70 in the lysate; also recorded: induces Hsp70 levels
effect on NanoBiT luminescence, single dose ([1]; percent of DMSO control): reduced the luminescence

CCn1c(=O)/c(=C2\Sc3cc(Cl)ccc3N2C)s/c1=C\c1scc[n+]1Cc1ccccc1.[Cl-] [JG-98]
stability/expression of NanoBiT reporter components [4]: partially destabilized both components of the NanoBiT reporter
effect on NanoBiT luminescence, single dose ([1]; percent of DMSO control): reduced luminescence

CCn1c(=O)/c(=C2\SCCN2C)s/c1=C\c1scc[n+]1Cc1ccccc1.[Cl-] [JG-258]
effect on NanoBiT luminescence, single dose ([1]; percent of DMSO control): but not an inactive control, JG-258, reduced luminescence

R9-LWWPD
reduction of NanoBiT luminescence ([1]; 10 μM peptide, 1 hour, normalized to DMSO control, n=3): approximately 40%
effect on NanoBiT luminescence, peptides, single dose ([1]; 10 μM, 1 hour, percent of DMSO control, n=3): cell active inhibitor

LWWPD
binding to CHIP's purified TPR domain relative to IEEVD ([2]; FP, peptide in vitro, fold better than IEEVD): at least 10 fold

C[C@H]1c2cccc(O)c2C(=O)C2=C(O)[C@]3(O)C(=O)C(C(N)=O)=C(O)[C@@H](N(C)C)[C@@H]3[C@@H](O)[C@@H]21 [dox, doxycycline]
luminescence with dox ([5]; mean ± SD (n=3)): 47300 ± 1270 RLU
fold increase of luminescence compared to control without dox ([5]; n=3): 31 fold
stability/expression of NanoBiT reporter components [4]: both reporter components were expressed in response to dox, with little background
